Measurements collected from several papers.
Each line is one published result; the experiments were not run side by side.
Target: Cyclin-dependent kinase-like 3 (CDKL3, Homo sapiens, UniProt Q8IVW4)

CC(C)(O)c1cncc(-c2nc3ccc(F)cc3n2C2CC2)c1  remaining binding (cell-free assay; competition with immobilised ligand; 1 µM): 84%
COc1cnc(Nc2cccc(S(N)(=O)=O)c2)nc1N1CCN(c2ccccc2)CC1  remaining binding (binding; competition with immobilised ligand; 1 µM): 100%
Cc1cnc(Nc2ccc(C(=O)N3CCC(N4CCCC4)CC3)cc2)nc1-c1cc2ccccc2s1  remaining binding (binding; competition with immobilised ligand; 1 µM): 89%
CNCc1ccccc1-c1csc([C@@H](C)Nc2nc(C)nc3cc(OC)c(OC)cc23)c1  remaining binding (cell-free assay; competition with immobilised ligand; 1 µM): 99%
COc1ncc2cc3ccccc3nc2c1C#N  remaining binding (binding; competition with immobilised ligand; 5 µM): 85%
COc1cnc(Nc2cccc(S(N)(=O)=O)c2)nc1N1CCN(c2ccccc2)C(=O)C1  remaining binding (binding; competition with immobilised ligand; 1 µM): 99%
Nc1ncc2c(n1)-c1c([nH]c3ccc(C#CC4CC4)cc13)CCCC2  remaining binding (binding; competition with immobilised ligand; 1 µM): 83%
Cn1nc(C(=O)NCc2ccc(C(=O)O)cc2)cc1-c1ccc2[nH]ccc2c1  remaining binding (cell-free assay; competition with immobilised ligand; 0.1 µM): 100%
N[C@H]1CCN(c2nccc(-c3cnn4ncccc34)n2)C1  remaining binding (binding; 1 µM): 100%
O=C(NCCCN1CCOCC1)c1ccc(Nc2nccc(-c3cc4ccccc4s3)n2)cc1  remaining binding (binding; competition with immobilised ligand; 1 µM): 89%
C[C@@H]1CCN(c2nccc(-c3cnn4ncccc34)n2)C1  remaining binding (binding; 1 µM): 93%
CN(C)CC#Cc1ccc(OCCCc2sc(N3CCc4cccc(C(=O)Nc5nc6ccccc6s5)c4C3)nc2C(=O)O)c(F)c1  remaining binding (cell-free assay; competition with immobilised ligand; 1 µM): 100%
F[C@@H]1CCN(c2nccc(-c3cnn4ncccc34)n2)C1  remaining binding (binding; 1 µM): 100%
CN(c1ccnc(CNc2nc(Nc3ccc4c(c3)CC(=O)N4)ncc2C(F)(F)F)n1)S(C)(=O)=O  remaining binding (cell-free assay; competition with immobilised ligand; 1 µM): 78%
CN(C)c1nccc(-c2cnc3ncccn23)n1  remaining binding (binding; 1 µM): 100%
FC(F)(F)Oc1cccc(-c2cnc3ccc(-c4ccncc4)nn23)c1  remaining binding (cell-free assay; competition with immobilised ligand; 5 µM): 85%
O=C(Nc1c[nH]nc1C(=O)NC1CCNCC1)c1cc(F)cc(F)c1  remaining binding (binding; competition with immobilised ligand; 1 µM): 100%
O=C(c1ccc(Nc2ncc(Cl)c(-c3cc4ccccc4s3)n2)cc1)N1CCC(N2CCCC2)CC1  remaining binding (binding; competition with immobilised ligand; 1 µM): 47%
c1cnn2ncc(-c3ccnc(N4CCC45COC5)n3)c2c1  remaining binding (binding; 1 µM): 93%
CCCCN(CCCC)C(=O)CN1C[C@H](c2cc(OC)c3c(c2)OCO3)[C@@H](C(=O)O)[C@@H]1CC(C)(C)CCC  remaining binding (cell-free assay; competition with immobilised ligand; 1 µM): 100%
